Where “and” joins values, the source holds several entries; their conditions need not be identical. Equal entries are not always repeated.
Legend:
Mus musculus [1] = experiment: Protection against chloroform induced arrhythmias in mice after subcutaneous administration at 100 mg/kg dose.; type: functional
In short: (§1)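 Groups of 10 unanesthetized mice got sc injection of drug in 0.9% saline. After 20 min observation they were placed one by one in chloroform-vapor-saturated air. When breathing stopped, the thorax was opened and the heart inspected by eye; coordinated ventricular contractions counted as protected.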

Canis familiaris [2] = species on record: Canis familiaris; experiment: (§2) Toxicity of blood level was measured; type: organism-based, Canis lupus familiaris; conditions: dog, in vivo
In short: (§3)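 In coronary-ligated conscious dogs under iv infusion, blood was sampled at toxicity. Drug was extracted with methylene chloride at pH 10.3 (ammonium citrate/ammonia) with another analogue as internal standard, then derivatized with heptafluorobutyrylimidazole. Assay was GC-FID on 3% JXR, quantified from drug/internal standard peak-height ratio against standard curves; results in μmol/mL.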

Canis familiaris [3] = species on record: Canis familiaris; experiment: as §2; type: organism-based, Canis lupus familiaris; conditions: dog, in vivo; in short: as §3; remark: listed apart in the source
[4] = Volume of distribution was measured at given dose of 43 umol/kg; type: ADME, organism-based; conditions: in vivo
In short: (§4)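 In dogs given iv infusions, blood samples were alkaline-extracted (pH 10.3) into methylene chloride and derivatized with heptafluorobutyrylimidazole. Concentrations were measured by GC-FID against an internal standard using standard curves. Clearance was total dose ÷ blood-level AUC (zero to infinity), and volume of distribution was clearance ÷ elimination rate constant.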

[5] = Total body clearance was measured at given dose.; type: ADME, organism-based; conditions: in vivo
In short: (§5)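 Blood levels came from the iv-infused dogs, measured by GC-FID after methylene chloride extraction and heptafluorobutyryl derivatization with an internal standard. Total body clearance was total dose divided by the blood-level AUC (zero to infinity); volume of distribution was clearance divided by the elimination rate constant.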

[6] = Maximal concentration in dogs after 34 umol/kg intravenous dose; conditions: dog, in vivo
Canis familiaris [7] = species on record: Canis familiaris; experiment: (§6) Maximum dose of the Compound; type: functional, Canis lupus familiaris
In short: (§7)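 Adult female dogs (6.7–14.5 kg) had two-stage ligation of the left anterior descending coronary artery the day before testing. After control ventricular rate, % ectopic beats and mean arterial pressure were recorded, the drug (HCl salt, isotonic solution) was infused iv without anesthesia at 0.1, 0.5 or 1.0 (mg/kg)/min, mostly 0.5. Infusion continued until the arrhythmia was abolished or cardiovascular/CNS toxicity appeared. Cumulative dose is given in mmol/kg; toxicity included convulsion and P-R prolongation ≥25%.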

Canis familiaris [8] = species on record: Canis familiaris; experiment: as §6; type: ADME, organism-based, Canis lupus familiaris; conditions: dog, in vivo; in short: as §7
Canis familiaris [9] = experiment: Ventricular rate was measured in anesthetized dog at 0.016 dose; type: functional, Canis lupus familiaris, Heart; conditions: in the assay text read “unanesthetized dog” for “anesthetized dog”; in short: as §7
Mus musculus [10] = experiment: Protection against chloroform induced arrhythmias was measured in mice after sc administration at given dose.; type: functional; conditions: Mus musculus, sc; read-out: ED50; in short: as §1
Canis familiaris [11] = experiment: Blood level was measured in anesthetized dog at 0.016d ose.; type: functional, Canis lupus familiaris; conditions: in the assay text read “unanesthetized” for “anesthetized”
In short: (§8)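 Blood was sampled from unanesthetized dogs with coronary-ligation arrhythmias during iv drug infusion. Each 1 mL sample was mixed with internal standard and pH 10.3 ammonium citrate/ammonia buffer and extracted into methylene chloride. The extract was dried at 50 °C and derivatized with heptafluorobutyrylimidazole. Analysis was by GC with flame-ionization detection (3% JXR column, 220 °C). Concentration came from the drug/internal standard peak-height ratio against standard curves.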

[12] = Volume of distribution was measured at given dose of 81 umol/kg; type: ADME, organism-based; conditions: in vivo; in short: as §4
Mus musculus [13] = species on record: Mus musculus; experiment: Percentage toxicity measured as loss of righting reflex.; type: organism-based; conditions: in vivo
In short: (§9)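 Mice (groups of 10) were dosed sc with drug in 0.9% saline and watched for 20 min for overt toxicity (ataxia, convulsions, loss of righting reflex, death) before chloroform exposure.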

Canis familiaris [14] = experiment: % ectopic beats was measured in anesthetized dog at 0.016 dose.; type: functional, Canis lupus familiaris, Heart; conditions: in the assay text read “unanesthetized” for “anesthetized”
In short: (§10)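 Adult female dogs (6.7–14.5 kg) had the left anterior descending coronary artery ligated in two stages the day before testing. Dogs were unanesthetized. Ectopic beats (% of ventricular rate) and mean arterial pressure were read at maximal antiarrhythmic effect against the cumulative dose.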

Mus musculus [15] = species on record: Mus musculus; experiment: Percentage toxicity measured as ataxia.; type: organism-based; conditions: in vivo; in short: as §9
Canis familiaris [16] = experiment: Maximal concentration in dogs after intravenous administration; conditions: dog, in vivo
[17] = as above; conditions: dog, in vivo
Canis familiaris [18] = experiment: MABP value was measured in anesthetized dog at 0.047 dose.; type: functional, Canis lupus familiaris; conditions: in the assay text read “unanesthetized dog” for “anesthetized dog”; in short: as §7
Canis familiaris [19] = experiment: % ectopic beats was measured in anesthetized dog at 0.047 dose.; type: functional, Canis lupus familiaris, Heart; conditions: in the assay text read “unanesthetized” for “anesthetized”; in short: as §10
Canis familiaris [20] = species on record: Canis familiaris; experiment: (§11) The dose at which toxicity was measured.; type: organism-based, Canis lupus familiaris; conditions: dog, in vivo; in short: as §7
[21] = Percentage toxicity measured as death of mice.; type: organism-based; design: concentration or dose not given beside the values; conditions: mouse, in vivo; read-out: Death
Canis familiaris [22] = species on record: Canis familiaris; experiment: as §11; type: organism-based, Canis lupus familiaris; conditions: dog, in vivo; in short: as §7; remark: listed apart in the source
Canis familiaris [23] = experiment: Ventricular rate was measured in anesthetized dog at 0.047 dose; type: functional, Canis lupus familiaris, Heart; conditions: in the assay text read “unanesthetized dog” for “anesthetized dog”; in short: as §7
Mus musculus [24] = species on record: Mus musculus; experiment: Percentage toxicity measured as convulsions.; type: organism-based; conditions: in vivo; in short: as §9
Canis familiaris [25] = experiment: Blood level was measured in anesthetized 0.047 at given dose.; type: functional, Canis lupus familiaris; conditions: in the assay text read “unanesthetized” for “anesthetized”; in short: as §8
[26] = Volume of distribution was measured at given dose of 34 umol/kg; type: ADME, organism-based; conditions: in vivo; in short: as §4
Canis familiaris [27] = experiment: MABP value was measured in anesthetized dog at 0.016 dose.; type: functional, Canis lupus familiaris; conditions: in the assay text read “unanesthetized dog” for “anesthetized dog”; in short: as §10
Canis familiaris [28] = experiment: MABP value was measured in anesthetized dog at given dose; type: functional, Canis lupus familiaris
Canis familiaris [29] = species on record: Canis familiaris; experiment: (§12) Total dose of the compound; type: functional, Canis lupus familiaris; in short: as §7
Canis familiaris [30] = species on record: Canis familiaris; experiment: as §12; type: functional, Canis lupus familiaris; in short: as §7; remark: listed apart in the source
Canis familiaris [31] = species on record: Canis familiaris; experiment: Ventricular rate was measured in […] at 0.028 dose; type: functional, Canis lupus familiaris, Heart; in short: as §7
[32] = Volume of distribution was measured at given dose of 25 umol/kg; type: ADME, organism-based; conditions: in vivo; in short: as §4
Canis familiaris [33] = experiment: % ectopic beats was measured in unanesthetized dog at 0.004 dose
Canis familiaris [34] = species on record: Canis familiaris; experiment: Blood level was measured in […] at 0.004 dose; type: functional, Canis lupus familiaris
[35] = Volume of distribution was measured at given dose of 29 umol/kg; type: ADME, organism-based; conditions: in vivo; in short: as §4
Canis familiaris [36] = experiment: Blood level was measured in anesthetized dog at 0.014 dose; type: functional, Canis lupus familiaris
Canis familiaris [37] = experiment: Ventricular rate was measured in anesthetized dog at 0.014 dose; type: functional, Canis lupus familiaris, Heart; conditions: in the assay text read “unanesthetized dog” for “anesthetized dog”; in short: as §7
[38] = Maximal concentration in dogs after 29 umol/kg intravenous dose; conditions: dog, in vivo
Canis familiaris [39] = experiment: Ventricular rate was measured in anesthetized dog at 0.004 dose; type: functional, Canis lupus familiaris, Heart; conditions: in the assay text read “unanesthetized dog” for “anesthetized dog”; in short: as §7
Canis familiaris [40] = experiment: % ectopic beats was measured in anesthetized dog at 0.028 dose; type: functional, Canis lupus familiaris, Heart; conditions: in the assay text read “unanesthetized” for “anesthetized”; in short: as §10
[41] = Total body clearance was measured at given dose; type: ADME; in short: as §5
Canis familiaris [42] = experiment: % ectopic beats was measured in anesthetized dog at 0.014 dose; type: functional, Canis lupus familiaris, Heart; conditions: in the assay text read “unanesthetized” for “anesthetized”; in short: as §10
Mus musculus [43] = experiment: Protection against chloroform induced arrhythmias was measured in mice after sc administration at given dose; type: functional; in short: as §1

CCN(CC)CCCCN1C(=O)CC2(CCCc3ccc(OC)cc32)C1=O (stereo unspecified)
Protection (Mus musculus [1]): 80% | Blood level (Canis familiaris [2]): 18 µM | Blood level (Canis familiaris [3]): 0.029 uM ml-1 | Vd [4]: 2.47 L/kg | ClB [5]: 8.22 mL/min/kg and 12.8 mL/min/kg | clearance ([5]; ClB): 10.4 mL/min/kg | Cmax [6]: 12 µM | Dose (Canis familiaris [7]): 81 µM/kg and 43 µM/kg | Dose (Canis familiaris [8]): 34 µM/kg | Ventricular rate (Canis familiaris [9]): 147 beats min-1 | ED50 (Mus musculus [10]): 130 µmol/kg | Blood level (Canis familiaris [11]): 0.011 uM ml-1 | Vd [12]: 3.41 L/kg | Loss of righting reflex (Mus musculus [13]): 0% | Etopic beats (Canis familiaris [14]): 1% | Ataxia (Mus musculus [15]): 0% | Cmax (Canis familiaris [16]): 20 µM | Cmax [17]: 29 µM | MABP (Canis familiaris [18]): 100 mmHg | Etopic beats (Canis familiaris [19]): 0% | Cumulative dose (Canis familiaris [20]): 0.02 | mortality [21]: 0% | Cumulative dose (Canis familiaris [22]): 0.081 | Ventricular rate (Canis familiaris [23]): 165 beats min-1 | Convulsion (Mus musculus [24]): 0% | Blood level (Canis familiaris [25]): 0.02 uM ml-1 | Vd [26]: 2.64 L/kg | MABP (Canis familiaris [27]): 95 mmHg

CCN(CC)CCCN1C(=O)CC2(CCCc3ccc(O)cc32)C1=O (stereo unspecified)
Protection (Mus musculus [1]): 80% | MABP (Canis familiaris [28]): 85 mmHg and 125 mmHg | Dose (Canis familiaris [29]): 29 µM/kg | Dose (Canis familiaris [30]): 25 µM/kg | Ventricular rate (Canis familiaris [31]): 153 beats min-1 | Vd [32]: 1.58 L/kg | Loss of righting reflex (Mus musculus [13]): 0% | Ectopic beats (Canis familiaris [33]): 3% | Blood level (Canis familiaris [34]): 0.019 uM ml-1 | Vd [35]: 1.6 L/kg | Blood level (Canis familiaris [36]): 0.01 uM ml-1 | Ataxia (Mus musculus [15]): 0% | Ventricular rate (Canis familiaris [37]): 150 beats min-1 | Cmax [17]: 31 µM | Cmax [38]: 15 µM | Ventricular rate (Canis familiaris [39]): 168 beats min-1 | mortality [21]: 0% | Etopic beats (Canis familiaris [40]): 6% | ClB [41]: 6.06 mL/min/kg | clearance ([41]; ClB): 3.81 mL/min/kg | Convulsion (Mus musculus [24]): 0% | Etopic beats (Canis familiaris [42]): 0% | ED50 (Mus musculus [43]): 90 µmol/kg

Source: ChEMBL document CHEMBL1121715, “New antiarrhythmic agents. 4. 1'-(Aminoalkyl)-1,2,3,4-tetrahydronaphthalene-1-spiro-3'-pyrrolidine-2',5'-dione derivatives” (J Med Chem, 1981)
